Test results reported in ChEMBL document CHEMBL3259774, “Antimycobacterial activity of chiral aminoalcohols with camphane scaffold” (Eur J Med Chem, 2014).
Values after ≈ are worked out from the molar mass of the structure shown. Counter-ions that a name gives are not always drawn.

How the values were obtained:
[1] = tested on: Mycobacterium tuberculosis; experiment: Antimycobacterial activity against Mycobacterium tuberculosis H37Rv assessed as growth inhibition after 45 days; type: functional
Procedure, shortened: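 Canetti proportion method on Löwenstein–Jensen egg medium. Each compound was added as a sterile DMSO suspension/solution before coagulation (30 min at 85 °C) and tested at five concentrations. Tubes were inoculated with 10⁵ cells/ml and incubated 45 days at 37 °C. Colony counts were expressed as percent of drug-free control. MIC is the lowest concentration giving complete inhibition (0% growth).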

HEK-293T = experiment: Cytotoxicity against HEK293T cells after 72 hrs by MTT assay; type: cell-based; settings: Homo sapiens
Procedure, shortened: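 HEK 293T cells grown in RPMI-1640 with 10% heat-inactivated foetal calf serum and 2 mM L-glutamine, 37 °C, 5% CO2. Cells seeded at […] cells/ml, grown 24 h, then exposed 72 h to compounds serially diluted from fresh DMSO stocks (final DMSO ≤0.5%), ≥8 wells per concentration. MTT added for 4 h at 37 °C, formazan dissolved in 5% HCOOH/2-propanol, read at 580 nm. Survival expressed as % of untreated control; IC50 from sigmoidal curve fit.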

Row | SMILES | MIC [1] [µM] | IC50 (HEK-293T) [µM]
1 | CC1(C)[C@@H]2CC[C@@]1([C@H](O)CN1CCSCC1)C(=O)C2 | 17.6 (≈ 5 µg/mL) | –
2 | CC1(C)[C@@H]2CC[C@@]1([C@@H](O)CN1CCN(c3ccccc3)CC1)C(=O)C2 | 14.6 (≈ 5 µg/mL) | –
3 | CC(C)N(C[C@H](O)[C@]12CC[C@H](CC1=O)C2(C)C)C(C)C | 0.37 (≈ 0.104 µg/mL) | 166
4 | CC1(C)[C@@H]2CC[C@@]1([C@H](O)CN1CCOCC1)C(=O)C2 | 18.7 (≈ 5 µg/mL) | –
5 | CC1(C)[C@@H]2CC[C@@]1([C@@H](O)CN1CCSCC1)C(=O)C2 | 17.6 (≈ 5 µg/mL) | –
6 | CC1(C)[C@@H]2CC[C@@]1([C@H](O)CN1CCCCC1)C(=O)C2 | 18.8 (≈ 5 µg/mL) | –
7 | CC1CCN(C[C@@H](O)[C@]23CC[C@H](CC2=O)C3(C)C)CC1 | 0.36 (≈ 0.101 µg/mL) | 169
8 | CC1(C)[C@@H]2CC[C@@]1([C@H](O)CN1CCN(c3ccccc3)CC1)C(=O)C2 | 14.6 (≈ 5 µg/mL) | –
9 | CC(C)N(C[C@@H](O)[C@]12CC[C@H](CC1=O)C2(C)C)C(C)C | 10.7 (≈ 3 µg/mL) | –
10 | CN1CCN(C[C@H](O)[C@]23CC[C@H](CC2=O)C3(C)C)CC1 | 17.8 (≈ 5 µg/mL) | –
11 | CC1(C)[C@@H]2CC[C@@]1([C@@H](O)CN1CCCCC1)C(=O)C2 | 0.38 (≈ 0.101 µg/mL) | 143
12 | CN1CCN(C[C@@H](O)[C@]23CC[C@H](CC2=O)C3(C)C)CC1 | 17.8 (≈ 5 µg/mL) | –
13 | CC1(C)[C@@H]2CC[C@@]1([C@H](O)CN1CCN(c3ccc(F)cc3)CC1)C(=O)C2 | 0.28 (≈ 0.101 µg/mL) | 65.1
14 | CC1CCN(C[C@H](O)[C@]23CC[C@H](CC2=O)C3(C)C)CC1 | 0.72 (≈ 0.201 µg/mL) | 158
15 | CC1(C)[C@@H]2CC[C@@]1([C@@H](O)CN1CCN(c3ccc(F)cc3)CC1)C(=O)C2 | 0.28 (≈ 0.101 µg/mL) | 82.2
16 | CC1(C)[C@@H]2CC[C@@]1([C@@H](O)CN1CCN(c3ccccc3F)CC1)C(=O)C2 | 0.28 (≈ 0.101 µg/mL) | 129
17 | CC1(C)[C@@H]2CC[C@@]1([C@@H](O)CN1CCN(c3ccc(Cl)cc3)CC1)C(=O)C2 | 7.96 (≈ 3 µg/mL) | 8.6
18 | CC[C@@H](CO)NCCN[C@@H](CC)CO [ETHAMBUTOL HYDROCHLORIDE] | 7.22 | –
19 | CC1(C)[C@@H]2CC[C@@]1([C@H](O)CN1CCN(c3ccccc3F)CC1)C(=O)C2 | 0.28 (≈ 0.101 µg/mL) | 120
20 | CC1(C)[C@@H]2CC[C@@]1([C@@H](O)CN1CCOCC1)C(=O)C2 | 0.37 (≈ 0.0989 µg/mL) | > 200
21 | CC1(C)[C@@H]2CC[C@@]1([C@@H](O)CN1CCCC1)C(=O)C2 | 19.9 (≈ 5 µg/mL) | –
22 | CC1(C)[C@@H]2CC[C@@]1([C@H](O)CN1CCN(c3ccc(Cl)cc3)CC1)C(=O)C2 | 0.27 (≈ 0.102 µg/mL) | 9.2
